Laboratory results published in ChEMBL document CHEMBL3243962, “Antileukemic activity of derivatives of 1,2-dimethyl-3,4-bis(hydroxymethyl)-5-phenylpyrrole bis(N-methylcarbamate)” (J Med Chem, 1979).
Activity calls are given as the source filed them.

Legend:
Mus musculus [1] = assay: Toxicity in mouse P388 cells allografted CD2F1 mouse assessed as body weight loss at 50 mg/kg, ip of total 9 doses starting 24 hrs post tumor inoculation measured on day 5 of inoculation relative to control; assay type: organism-based; set-up: dose 50 mg/kg, route intraperitoneal; conditions: in vivo
Method in brief: (§1)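 Male CD2F1 mice inoculated ip with 6×10^6 P388 leukemia cells. Compounds given ip as distilled water–Tween 80 suspension, nine daily doses starting 24 h after inoculation; six mice per dose group. Treated-minus-control body-weight change (T − C) and toxicity-day survivors recorded on day 5 (4 days after first dose).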

Mus musculus [2] = assay: Toxicity in mouse P388 cells allografted CD2F1 mouse assessed as mouse survival at 25 mg/kg, ip of total 9 doses starting 24 hrs post tumor inoculation measured on day 5 of inoculation relative to control; assay type: organism-based; set-up: dose 25 mg/kg, route intraperitoneal; conditions: in vivo
Method in brief: (§2)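 Male CD2F1 mice bearing ip P388 leukemia (6×10^6 cells) were dosed ip with nine daily doses in distilled water–Tween 80 suspension, starting 24 h after inoculation. Survivors per group of 6 were counted on day 5, i.e. 4 days after the first dose. Body-weight change of treated minus control mice was also recorded.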

Mus musculus [3] = assay: Toxicity in mouse P388 cells allografted CD2F1 mouse assessed as mouse survival at 12.5 mg/kg, ip of total 9 doses starting 24 hrs post tumor inoculation measured on day 5 of inoculation relative to control; assay type: organism-based; set-up: dose 12.5 mg/kg, route intraperitoneal; conditions: in vivo; method in brief: as §2
Mus musculus [4] = assay: Toxicity in mouse P388 cells allografted CD2F1 mouse assessed as body weight loss at 12.5 mg/kg, ip of total 9 doses starting 24 hrs post tumor inoculation measured on day 5 of inoculation relative to control; assay type: organism-based; set-up: dose 12.5 mg/kg, route intraperitoneal; conditions: in vivo; method in brief: as §1
Mus musculus [5] = assay: Toxicity in mouse P388 cells allografted CD2F1 mouse assessed as body weight loss at 6.25 mg/kg, ip of total 9 doses starting 24 hrs post tumor inoculation measured on day 5 of inoculation relative to control; assay type: organism-based; set-up: dose 6.25 mg/kg, route intraperitoneal; conditions: in vivo; method in brief: as §1
Mus musculus [6] = assay: Toxicity in mouse P388 cells allografted CD2F1 mouse assessed as body weight loss at 100 mg/kg, ip of total 9 doses starting 24 hrs post tumor inoculation measured on day 5 of inoculation relative to control; assay type: organism-based; set-up: dose 100 mg/kg, route intraperitoneal; conditions: in vivo; method in brief: as §1
Mus musculus [7] = assay: Toxicity in mouse P388 cells allografted CD2F1 mouse assessed as body weight loss at 25 mg/kg, ip of total 9 doses starting 24 hrs post tumor inoculation measured on day 5 of inoculation relative to control; assay type: organism-based; set-up: dose 25 mg/kg, route intraperitoneal; conditions: in vivo; method in brief: as §1
Mus musculus [8] = assay: Toxicity in mouse P388 cells allografted CD2F1 mouse assessed as mouse survival at 6.25 mg/kg, ip of total 9 doses starting 24 hrs post tumor inoculation measured on day 5 of inoculation relative to control; assay type: organism-based; set-up: dose 6.25 mg/kg, route intraperitoneal; conditions: in vivo; method in brief: as §2
P388 [9] = assay: Antitumor activity against mouse P388 cells allografted in CD2F1 mouse assessed as increase in mouse survival at 12.5 mg/kg, ip of total 9 doses starting 24 hrs post tumor inoculation measured on day 5 of inoculation relative to control; assay type: functional; conditions: route intraperitoneal
Method in brief: (§3)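 Male CD2F1 mice inoculated ip with 6×10^6 P388 leukemia cells. Dosing was ip as a suspension in distilled water–Tween 80, nine daily doses starting 24 h after inoculation. Activity was read as median survival time of treated vs control mice (% T/C); % T/C ≥ 120 was considered significant. Groups were 6 mice.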

P388 [10] = assay: Antitumor activity against mouse P388 cells allografted in CD2F1 mouse assessed as increase in mouse survival at 25 mg/kg, ip of total 9 doses starting 24 hrs post tumor inoculation measured on day 5 of inoculation relative to control; assay type: functional; conditions: route intraperitoneal; method in brief: as §3
Mus musculus [11] = assay: Toxicity in mouse P388 cells allografted CD2F1 mouse assessed as mouse survival at 100 mg/kg, ip of total 9 doses starting 24 hrs post tumor inoculation measured on day 5 of inoculation relative to control; assay type: organism-based; set-up: dose 100 mg/kg, route intraperitoneal; conditions: in vivo; method in brief: as §2
P388 [12] = assay: Antitumor activity against mouse P388 cells allografted in CD2F1 mouse assessed as increase in mouse survival at 6.25 mg/kg, ip of total 9 doses starting 24 hrs post tumor inoculation measured on day 5 of inoculation relative to control; assay type: functional; conditions: route intraperitoneal; method in brief: as §3
P388 [13] = assay: Antitumor activity against mouse P388 cells allografted in CD2F1 mouse assessed as increase in mouse survival at 50 mg/kg, ip of total 9 doses starting 24 hrs post tumor inoculation measured on day 5 of inoculation relative to control; assay type: functional; conditions: route intraperitoneal; method in brief: as §3
Mus musculus [14] = assay: Toxicity in mouse P388 cells allografted CD2F1 mouse assessed as mouse survival at 50 mg/kg, ip of total 9 doses starting 24 hrs post tumor inoculation measured on day 5 of inoculation relative to control; assay type: organism-based; set-up: dose 50 mg/kg, route intraperitoneal; conditions: in vivo; method in brief: as §2
[15] = system: Staphylococcus epidermidis; assay: Antimicrobial activity against Staphylococcus epidermidis ATCC 12228 at 1 mg after 24 hrs by disk sensitivity assay; assay type: functional, organism-based
Method in brief: (§4)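 Bacteria grown 24 h in trypticase soy broth; 1 mL used to seed a lawn on trypticase soy agar. Sterile 6 mm paper disks carrying 1 mg test compound placed on agar, incubated 24 h at 37 °C, then zone of inhibition around each disk measured.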

Staphylococcus aureus = assay: Antimicrobial activity against Staphylococcus aureus ATCC 25923 at 1 mg after 24 hrs by disk sensitivity assay; assay type: functional, organism-based; method in brief: as §4
P388 [16] = assay: Antitumor activity against mouse P388 cells allografted in CD2F1 mouse assessed as increase in mouse survival at 100 mg/kg, ip of total 9 doses starting 24 hrs post tumor inoculation measured on day 5 of inoculation relative to control; assay type: functional; conditions: route intraperitoneal; method in brief: as §3
P388 [17] = assay: Antitumor activity against mouse P388 cells allografted in CD2F1 mouse assessed as increase in mouse survival at 40 mg/kg, ip of total 9 doses starting 24 hrs post tumor inoculation measured on day 5 of inoculation relative to control; assay type: functional; conditions: route intraperitoneal; method in brief: as §3
P388 [18] = assay: Antitumor activity against mouse P388 cells allografted in CD2F1 mouse assessed as increase in mouse survival at 5 mg/kg, ip of total 9 doses starting 24 hrs post tumor inoculation measured on day 5 of inoculation relative to control; assay type: functional; conditions: route intraperitoneal; method in brief: as §3
Mus musculus [19] = assay: Toxicity in mouse P388 cells allografted CD2F1 mouse assessed as mouse survival at 10 mg/kg, ip of total 9 doses starting 24 hrs post tumor inoculation measured on day 5 of inoculation relative to control; assay type: organism-based; set-up: dose 10 mg/kg, route intraperitoneal; conditions: in vivo; method in brief: as §2
P388 [20] = assay: Antitumor activity against mouse P388 cells allografted in CD2F1 mouse assessed as increase in mouse survival at 20 mg/kg, ip of total 9 doses starting 24 hrs post tumor inoculation measured on day 5 of inoculation relative to control; assay type: functional; conditions: route intraperitoneal; method in brief: as §3
Mus musculus [21] = assay: Toxicity in mouse P388 cells allografted CD2F1 mouse assessed as body weight loss at 10 mg/kg, ip of total 9 doses starting 24 hrs post tumor inoculation measured on day 5 of inoculation relative to control; assay type: organism-based; set-up: dose 10 mg/kg, route intraperitoneal; conditions: in vivo; method in brief: as §1
Mus musculus [22] = assay: Toxicity in mouse P388 cells allografted CD2F1 mouse assessed as mouse survival at 20 mg/kg, ip of total 9 doses starting 24 hrs post tumor inoculation measured on day 5 of inoculation relative to control; assay type: organism-based; set-up: dose 20 mg/kg, route intraperitoneal; conditions: in vivo; method in brief: as §2
Mus musculus [23] = assay: Toxicity in mouse P388 cells allografted CD2F1 mouse assessed as body weight loss at 5 mg/kg, ip of total 9 doses starting 24 hrs post tumor inoculation measured on day 5 of inoculation relative to control; assay type: organism-based; set-up: dose 5 mg/kg, route intraperitoneal; conditions: in vivo; method in brief: as §1
Mus musculus [24] = assay: Toxicity in mouse P388 cells allografted CD2F1 mouse assessed as body weight loss at 40 mg/kg, ip of total 9 doses starting 24 hrs post tumor inoculation measured on day 5 of inoculation relative to control; assay type: organism-based; set-up: dose 40 mg/kg, route intraperitoneal; conditions: in vivo; method in brief: as §1
Mus musculus [25] = assay: Toxicity in mouse P388 cells allografted CD2F1 mouse assessed as body weight loss at 20 mg/kg, ip of total 9 doses starting 24 hrs post tumor inoculation measured on day 5 of inoculation relative to control; assay type: organism-based; set-up: dose 20 mg/kg, route intraperitoneal; conditions: in vivo; method in brief: as §1
Mus musculus [26] = assay: Toxicity in mouse P388 cells allografted CD2F1 mouse assessed as mouse survival at 5 mg/kg, ip of total 9 doses starting 24 hrs post tumor inoculation measured on day 5 of inoculation relative to control; assay type: organism-based; set-up: dose 5 mg/kg, route intraperitoneal; conditions: in vivo; method in brief: as §2
P388 [27] = assay: Antitumor activity against mouse P388 cells allografted in CD2F1 mouse assessed as increase in mouse survival at 10 mg/kg, ip of total 9 doses starting 24 hrs post tumor inoculation measured on day 5 of inoculation relative to control; assay type: functional; conditions: route intraperitoneal; method in brief: as §3

| SMILES | Activity (Mus musculus [1]) [g] | Activity (Mus musculus [2]) | Activity (Mus musculus [3]) | Activity (Mus musculus [4]) [g] | Activity (Mus musculus [5]) [g] | Activity (Mus musculus [6]) [g] | Activity (Mus musculus [7]) [g] | Activity (Mus musculus [8]) | T/C (P388 [9]) [%] | T/C (P388 [10]) [%] | Activity (Mus musculus [11]) | T/C (P388 [12]) [%] | T/C (P388 [13]) [%] | Activity (Mus musculus [14]) | Activity [15] | Activity (Staphylococcus aureus) | other results |
| --- | --- | --- | --- | --- | --- | --- | --- | --- | --- | --- | --- | --- | --- | --- | --- | --- | --- |
| CNC(=O)OCc1c(COC(=O)NC)c(-c2ccc(C)cc2)n(C)c1C | 4.5 | Non-toxic | Non-toxic | 3.2 | 1.4 | 1.8 | 3.4 | Non-toxic | 144 | 144 | Toxic | 138 |  |  |  |  |  |
| CNC(=O)OCc1c(COC(=O)NC)c(-c2ccc(Cl)c(Cl)c2)n(C)c1C | 3.2 | Non-toxic | Non-toxic | 1.7 | 1.7 | 5.9 | 2.4 | Non-toxic | 145 | 148 |  | 145 | 163 | Non-toxic | Active |  |  |
| CNC(=O)OCc1c(COC(=O)NC)c(-c2ccc(OC)cc2)n(C)c1C | 4.4 | Non-toxic | Non-toxic | 3.2 | 2.4 | 5.5 | 3.4 | Non-toxic | 138 | 145 |  | 135 | 152 | Non-toxic | Active | Active | T/C (P388 [16]): <70% |
| CNC(=O)OCc1c(COC(=O)NC)c(-c2ccc(Br)cc2)n(C)c1C |  |  |  |  |  |  |  |  |  |  |  |  |  |  |  |  | T/C (P388 [17]): <75%; T/C (P388 [18]): 144%; Activity (Mus musculus [19]): Non-toxic; T/C (P388 [20]): 155%; Activity (Mus musculus [21]): 2.8 g; Activity (Mus musculus [22]): Non-toxic; Activity (Mus musculus [23]): 1.8 g; Activity (Mus musculus [24]): 5 g; Activity (Mus musculus [25]): 2.8 g; Activity (Mus musculus [26]): Non-toxic; T/C (P388 [27]): 146% |
| CNC(=O)OCc1c(COC(=O)NC)c(-c2ccc(F)cc2)n(C)c1C | 5.1 | Non-toxic | Non-toxic | 4.3 | 2.4 | 1.8 | 3.9 | Non-toxic | 130 | 150 | Toxic | 134 | 132 | Non-toxic | Active | Active |  |
